Assay results from ChEMBL document CHEMBL3576799, “Aranciamycins I and J, Antimycobacterial Anthracyclines from an Australian Marine-Derived Streptomyces sp” (J Nat Prod, 2015).
Converted amounts (≈) assume the structure as drawn.

Columns and labels:
Bacillus subtilis = experiment: Antibacterial activity against Bacillus subtilis ATCC 6051 after 24 hrs by spectrophotometric analysis; assay type: functional, organism-based; details: ATCC 6051, 24 h
Bacillus spizizenii = experiment: Antibacterial activity against Bacillus subtilis ATCC 6633 after 24 hrs by spectrophotometric analysis; assay type: functional, organism-based; details: ATCC 6633, 24 h
Staphylococcus aureus [1] = experiment: Antibacterial activity against Staphylococcus aureus ATCC 9144 after 24 hrs by spectrophotometric analysis; assay type: functional, organism-based; details: ATCC 9144, 24 h
Staphylococcus aureus [2] = experiment: Antibacterial activity against Staphylococcus aureus ATCC 25923 after 24 hrs by spectrophotometric analysis; assay type: functional, organism-based; details: ATCC 25923, 24 h
Escherichia coli = experiment: Antibacterial activity against Escherichia coli ATCC 11775 after 24 hrs by spectrophotometric analysis; assay type: functional, organism-based; details: DSM 30083 = JCM 1649 = ATCC 11775, 24 h
Pseudomonas aeruginosa = experiment: Antibacterial activity against Pseudomonas aeruginosa ATCC 10145 after 24 hrs by spectrophotometric analysis; assay type: functional, organism-based; details: ATCC 10145, 24 h
Candida albicans = experiment: Antifungal activity against Candida albicans ATCC 90028 after 48 hrs by spectrophotometric analysis; assay type: functional, organism-based; details: ATCC 90028, 48 h
SW-620 = experiment: Cytotoxicity against human SW620 cells assessed as growth inhibition after 48 hrs by MTT assay; assay type: functional, cell-based; details: SW-620, 48 h
Outline: (§1)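 Modified MTT assay on adherent human cancer lines: SW620 (epithelial-like colorectal carcinoma), NCI-H460 (epithelial-like lung carcinoma), KB-3-1 (epithelial-like cervix carcinoma) and HepG2 (hepatocellular carcinoma). Output given as IC50.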

HepG2 = experiment: Cytotoxicity against human HepG2 cells assessed as growth inhibition after 48 hrs by MTT assay; assay type: functional, cell-based; details: HepG2, 48 h; outline: as §1
[3] = Cytotoxicity against human KB-3-1 cells assessed as growth inhibition after 48 hrs by MTT assay; assay type: functional, cell-based; details: KB 3-1, 48 h; outline: as §1
NCI-H460 = experiment: Cytotoxicity against human NCI-H460 cells assessed as growth inhibition after 48 hrs by MTT assay; assay type: functional, cell-based; details: NCI-H460, 48 h; outline: as §1

Row | Compound | IC50 (Bacillus subtilis) [µM] | MIC (Bacillus subtilis) [µM] | IC50 (Bacillus spizizenii) [µM] | MIC (Bacillus spizizenii) [µM] | IC50 (Staphylococcus aureus [1]) [µM] | MIC (Staphylococcus aureus [1]) [µM] | IC50 (Staphylococcus aureus [2]) [µM] | MIC (Staphylococcus aureus [2]) [µM] | IC50 (Escherichia coli) [µM] | MIC (Escherichia coli) [µM] | IC50 (Pseudomonas aeruginosa) [µM] | MIC (Pseudomonas aeruginosa) [µM] | IC50 (Candida albicans) [µM] | MIC (Candida albicans) [µM] | IC50 (SW-620) [µM] | IC50 (HepG2) [µM] | IC50 [3] [µM] | IC50 (NCI-H460) [µM]
1 | C[C@@H]1O[C@@H](O[C@H]2C[C@](C)(O)Cc3cc4c(c(O)c32)C(=O)c2c(O)cccc2C4=O)[C@H](O)[C@H](O)[C@H]1O | 1.1 | 3.7 (≈ 1.8 µg/mL) | 3 | 7.5 (≈ 3.65 µg/mL) | > 30 | > 30 | > 30 | > 30 | > 30 | > 30 | > 30 | > 30 | > 30 | > 30 | 7.5 | 12 | > 30 | 9
2 | CO[C@H]1[C@H](O[C@H]2C[C@](C)(O)C(=O)c3cc4c(c(O)c32)C(=O)c2c(O)cccc2C4=O)O[C@@H](C)[C@H](O)[C@H]1O | 2.4 | 7.2 (≈ 3.7 µg/mL) | 2.8 | 7.5 (≈ 3.86 µg/mL) | > 30 | > 30 | > 30 | > 30 | > 30 | > 30 | > 30 | > 30 | > 30 | > 30 | 10 | 12 | > 30 | > 30
3 | CO[C@H]1[C@H](O[C@H]2C[C@](C)(O)Cc3cc4c(c(O)c32)C(=O)c2c(O)cccc2C4=O)O[C@@H](C)[C@H](O)[C@H]1O | 2.8 | 7.5 (≈ 3.75 µg/mL) | 2.4 | 7.5 (≈ 3.75 µg/mL) | > 30 | > 30 | > 30 | > 30 | > 30 | > 30 | > 30 | > 30 | > 30 | > 30 | > 30 | > 30 | > 30 | > 30
4 | CO[C@H]1[C@H](O[C@@H]2c3c(cc4c(c3O)C(=O)c3c(O)cccc3C4=O)C(=O)[C@@](C)(O)[C@H]2OC)O[C@@H](C)[C@H](O)[C@H]1O [ARANCIAMYCIN] | 6 | 15 (≈ 8.17 µg/mL) | 5.8 | 15 (≈ 8.17 µg/mL) | > 30 | > 30 | > 30 | > 30 | > 30 | > 30 | > 30 | > 30 | > 30 | > 30 | > 30 | 18 | > 30 | > 30
